34 compounds from ChEMBL document CHEMBL4308880, “Novel monoamine oxidase inhibitors based on the privileged 2-imidazoline molecular framework” (Bioorg Med Chem Lett, 2019) can be followed below.

Data set [1] deals with T1, Amine oxidase [flavin-containing] A (Homo sapiens, UniProt P21397).
T1 sequence (P21397 whole entry): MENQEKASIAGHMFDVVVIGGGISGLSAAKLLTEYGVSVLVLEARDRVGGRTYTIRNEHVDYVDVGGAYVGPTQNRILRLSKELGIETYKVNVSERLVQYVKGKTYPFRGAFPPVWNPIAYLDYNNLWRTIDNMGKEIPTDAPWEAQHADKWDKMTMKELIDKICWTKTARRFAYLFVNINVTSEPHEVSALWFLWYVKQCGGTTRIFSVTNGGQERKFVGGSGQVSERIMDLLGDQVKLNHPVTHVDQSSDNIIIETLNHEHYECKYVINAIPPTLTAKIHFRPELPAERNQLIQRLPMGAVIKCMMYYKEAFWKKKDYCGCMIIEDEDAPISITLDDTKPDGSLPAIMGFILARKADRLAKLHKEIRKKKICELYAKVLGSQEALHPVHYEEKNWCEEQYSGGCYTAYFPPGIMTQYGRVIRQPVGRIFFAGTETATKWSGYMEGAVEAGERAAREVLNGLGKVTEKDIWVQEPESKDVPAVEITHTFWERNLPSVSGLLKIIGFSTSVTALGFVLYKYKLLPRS
In words: Inhibition of recombinant human MAOA expressed in insect cell microsomes using kynuramine as substrate preincubated with substrate for 30 mins followed by enzyme addition and measured after 20 mins by fluorescence spectrophotometry. The gist of the method: (§1)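 Recombinant human enzyme; kynuramine as substrate for both isoforms. 4-Hydroxyquinoline product read by fluorescence spectrophotometry after alkalization. Rates measured without and with inhibitor at 0.0003–100 µM. IC50 estimated from sigmoidal plots of rate versus log inhibitor concentration. Reported as mean ± standard deviation of triplicate experiments.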

Data set [2] has as its target T2, Amine oxidase [flavin-containing] B (Homo sapiens, UniProt P27338).
T2 sequence (P27338 whole entry): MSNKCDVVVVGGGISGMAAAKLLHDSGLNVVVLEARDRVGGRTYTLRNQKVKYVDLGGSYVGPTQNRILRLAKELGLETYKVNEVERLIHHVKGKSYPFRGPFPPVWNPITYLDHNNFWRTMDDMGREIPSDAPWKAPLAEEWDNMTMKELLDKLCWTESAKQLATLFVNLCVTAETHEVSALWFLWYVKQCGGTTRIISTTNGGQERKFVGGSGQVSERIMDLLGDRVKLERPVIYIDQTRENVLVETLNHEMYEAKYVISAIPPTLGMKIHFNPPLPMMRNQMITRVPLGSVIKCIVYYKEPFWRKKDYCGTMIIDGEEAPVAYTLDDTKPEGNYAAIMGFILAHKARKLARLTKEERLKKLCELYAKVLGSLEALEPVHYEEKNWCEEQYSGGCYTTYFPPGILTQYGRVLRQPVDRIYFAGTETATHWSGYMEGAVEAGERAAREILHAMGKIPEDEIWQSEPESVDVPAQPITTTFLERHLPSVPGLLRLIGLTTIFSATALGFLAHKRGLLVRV
Briefly: Inhibition of recombinant human MAOB expressed in insect cell microsomes using kynuramine as substrate preincubated with substrate for 30 mins followed by enzyme addition and measured after 20 mins by fluorescence spectrophotometry. The gist of the method: as §1

A further data set is filed under the species Homo sapiens. Briefly: Selectivity index, ratio of IC50 for recombinant human MAOA expressed in insect cell microsomes to IC50 for recombinant human MAOB expressed in insect cell microsomes.
Data set [3] deals with T1, Amine oxidase [flavin-containing] A. Briefly: Competitive inhibition of human MAOA using p-trifluoromethyl benzylamine as substrate preincubated with substrate for 5 mins followed by enzyme addition by fluorimetric horseradish peroxidase-Amplex Red-coupled assay.
Data set [4] concerns the target T2, Amine oxidase [flavin-containing] B. Briefly: Reversible inhibition of recombinant human MAO-B expressed in insect cell microsomes assessed as residual activity using kynuramine as substrate at 4 times IC50 concentration preincubated for 15 mins with subsequent dialysis for 24 hrs followed by substrate addition measured after 20 mins by fluorescence spectroscopy relative to control. The gist of the method: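 Enzyme preincubated 15 min with inhibitor at 4 × IC50, then dialyzed 24 h. Samples then diluted twofold to 2 × IC50. Kynuramine added and reactions run 20 min. 4-Hydroxyquinoline quantified by fluorescence spectrophotometry. Controls: dialysis with no inhibitor (set as 100%) and dialysis with the irreversible inhibitor (R)-deprenyl.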

Data set [5] shares this target. Briefly: Inhibition of recombinant human MAO-B expressed in insect cell microsomes assessed as residual activity using kynuramine as substrate at 4 times IC50 concentration preincubated for 15 mins measured after 20 mins by fluorescence spectroscopy relative to control. The gist of the method: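 Enzyme mixed with inhibitor at 4 × IC50 and incubated 15 min, with no dialysis. Residual activity read with kynuramine by 4-hydroxyquinoline fluorescence and expressed against the dialyzed no-inhibitor control.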

The target is the same in data set [6]. In words: Competitive inhibition of human MAOB expressed in insect cell microsomes using varying levels of kynuramine as substrate measured after 20 mins by Lineweaver-burk plot analysis. The gist of the method: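 Activity recorded at 8 kynuramine concentrations (15–250 µM). Runs done without inhibitor and with five inhibitor levels (¼, ½, ¾, 1 and 1¼ × IC50). Mode of inhibition assigned from Lineweaver-Burk plots.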

Structures are written as SMILES.

The term IC50 denotes the concentration needed to halve the response being measured. `c1ccc(-n2cc(C3=NCCN3)c(-c3cccs3)n2)cc1`: the IC50 in data set [1] is above 100 µM; in data set [2], 18.4 µM. The Ratio IC50 in the data set filed under Homo sapiens was above 5.4.
In the same order, the values of `c1csc(-c2noc(-c3ccc(C4=NCCN4)cc3)n2)c1` are 1.57 µM, 0.89 µM and 1.7.
Regarding `CC1CN=C(c2ccc(-c3noc(-c4ccc(Cl)c(Cl)c4)n3)cc2)N1` (centres undefined), the IC50 in data set [1] was 14.7 µM; in data set [2] it was 0.16 µM. The Ratio IC50 in the data set listed under Homo sapiens came to 91.
Regarding `Cn1ncc2c(c1=O)Oc1ccccc1C1=NCCN12`, the IC50 in data set [1] and in data set [2] was above 100 µM each time.
Regarding `N#Cc1ccc(C2=NCCN2c2ccc(C(F)(F)F)cn2)cc1`, the IC50 in data set [1] is above 100 µM; in data set [2], 41.8 µM. Further, in the data set listed under Homo sapiens, the Ratio IC50 was above 2.4.
In the case of `c1ccc2c(c1)Oc1nccnc1N1CCN=C21`, the IC50 in data set [1] and in data set [2] was above 100 µM each time.
Turning to `CCOc1ccc(-c2n[nH]cc2C2=NCCN2)cc1`, the IC50 in data set [1] and in data set [2] was above 100 µM each time.
In the case of `Clc1ccccc1-c1noc(-c2ccc(C3=NCCN3)cc2)n1`, the results for the IC50 in data set [1] and in data set [2] were 17.1 µM and 0.03 µM, respectively. Moreover, the Ratio IC50 in the data set listed under Homo sapiens is 570.
In general, Ki refers to a dissociation constant, usually derived from enzyme kinetics or from competition with a known ligand. The compound `c1ccc2oc(C3=NCCN3)cc2c1` returned a Ki in data set [3] of 17 µM.
Consider `Clc1ccc(-c2noc(-c3ccc(C4=NCCN4)cc3)n2)cc1Cl`, for which the IC50 in data set [1] amounted to 1.11 µM; in data set [2], 0.012 µM. In addition, the Ratio IC50 in the data set listed under Homo sapiens came to 92.
In the same order, the values of `CC(C)(C)c1ccc(-c2noc(-c3ccc(C4=NCCN4)cc3)n2)cc1` are 0.751 µM, 0.411 µM and 1.8.
For `N#Cc1cccc(C2=NCCN2)c1`, in that order: 147 µM, 1.87 µM and 78.
In the same order, the values of `FC(F)(F)c1cnc2c(c1)Oc1ccccc1C1=NCCN12` are 32 µM, above 100 µM and below 0.32.
For `Cc1ccc(Cc2noc(-c3ccc(C4=NCCN4)cc3)n2)cc1`, the IC50 came to 55.5 µM in data set [1] and 3.64 µM in data set [2]. For the same compound, in the data set filed under Homo sapiens, the Ratio IC50 was 15.
For `COc1ccc(C2=NCCN2)cc1Cn1ccnc1C`, the IC50 in data set [1] and in data set [2] was above 100 µM each time.
In the case of `c1cc(C2=NCCN2)cc(-c2noc(-c3cccs3)n2)c1`, the 50% inhibitory concentration (IC50) was 88.3 µM in data set [1] and 1.06 µM in data set [2]. Besides, in the data set listed under Homo sapiens, the Ratio IC50 stood at 83.
In the same order, the values of `Cc1nc(-c2ccc(C3=NCCN3)cc2)no1` are 41.1 µM, 39.7 µM and 1.
`Cc1ccc(-c2nc(-c3ccc(C4=NCCN4)cc3)no2)cc1`: the values for the IC50 in data set [1] and in data set [2] were 2.31 µM and 0.071 µM, respectively. For the same compound, the Ratio IC50 in the data set listed under Homo sapiens worked out at 32. The Activity in data set [4] worked out at 66%; in data set [5] it was 36%. This compound also had a Ki in data set [6] of 0.038 µM.
Consider `COc1ccc(-c2noc(-c3ccc(C4=NCCN4)cc3)n2)cc1OC`, for which the IC50 was above 100 µM in data set [1] and 0.756 µM in data set [2]. Moreover, the Ratio IC50 in the data set listed under Homo sapiens was above 132.
For `Clc1cccc(-c2nc(-c3cccc(C4=NCCN4)c3)no2)c1`, in that order: 1.39 µM, 0.03 µM and 46.
As to `c1ccc(Oc2ccc(-c3noc(-c4ccc(C5=NCCN5)cc4)n3)cc2)cc1`, the IC50 in data set [1] stood at 2.77 µM; in data set [2] it was 1.37 µM. In the data set listed under Homo sapiens, the Ratio IC50 is 2.
In the same order, the values of `CC(C)c1noc(-c2ccc(C3=NCCN3)cc2)n1` are 22.5 µM, 0.23 µM and 97.
For `c1cc(-c2noc(C3CC3)n2)ccc1C1=NCCN1`, in that order: 7.37 µM, 4.28 µM and 1.7.
For `Cn1ccnc1SCc1ccc(-c2noc(-c3ccc(C4=NCCN4)cc3)n2)cc1`, in that order: 12.4 µM, 2.28 µM and 5.4.
Regarding `Clc1cccc(-c2noc(-c3ccc(C4=NCCN4)cc3)n2)c1`, the IC50 worked out at 5.47 µM in data set [1] and 0.064 µM in data set [2]. Further, the Ratio IC50 in the data set listed under Homo sapiens was 85.
On to `c1ccc(-c2ccc(-c3noc(-c4ccc(C5=NCCN5)cc4)n3)cc2)cc1`, for which the IC50 was above 100 µM in data set [1] and 47.6 µM in data set [2]. Also, the Ratio IC50 in the data set filed under Homo sapiens is above 2.1.
In the same order, the values of `O=c1c2ccccc2cnn1Cc1noc(-c2ccc(C3=NCCN3)cc2)n1` are above 100 µM, 1.26 µM and above 79.
For `c1ccc(OCc2noc(-c3ccc(C4=NCCN4)cc3)n2)cc1`, in that order: above 100 µM, 9.98 µM and above 10.
For `N#Cc1ccc(C2=NCCN2c2cnccn2)cc1`, in that order: above 100 µM, 17.2 µM and above 5.8.
Turning to `c1ncn(Cc2ccc(-c3noc(-c4ccc(C5=NCCN5)cc4)n3)cc2)n1`, the figures for the IC50 in data set [1] and in data set [2] were 24.6 µM and 9.02 µM, respectively. In the data set listed under Homo sapiens, the Ratio IC50 is 2.7.
For `Cc1ccc(-c2noc(-c3ccc(C4=NCC(C)N4)cc3)n2)s1` (centres undefined), the IC50 in data set [1] was 24.7 µM; in data set [2], 0.3 µM. Moreover, the Ratio IC50 in the data set listed under Homo sapiens stood at 82.
In the case of `O=c1ccc(-c2ccccc2)nn1Cc1noc(-c2ccc(C3=NCCN3)cc2)n1`, the IC50 in data set [1] was above 100 µM; in data set [2], 0.608 µM. In the data set filed under Homo sapiens, the Ratio IC50 was above 164.
Turning to `Cc1nn(Cc2nc(-c3cccc(C4=NCCN4)c3)no2)c(=O)c2ccccc12`, the IC50 in data set [1] is 62.2 µM; in data set [2], 23.9 µM. Further, in the data set listed under Homo sapiens, the Ratio IC50 worked out at 2.6.
Consider `COc1cccc(-c2noc(-c3ccc(C4=NCCN4)cc3)n2)c1`, for which the IC50 in data set [1] came to 12 µM; in data set [2] it was 0.216 µM. In the data set filed under Homo sapiens, the Ratio IC50 is 55.
